Experimental data from different studies.
Lines come from different studies, so protocols differ.
CDK4 with cyclin D1: Cyclin-dependent kinase 4, with cyclin D1 (CDK4, Homo sapiens, UniProt P11802)
CDK4 with cyclin D3: Cyclin-dependent kinase 4, with cyclin D3 (CDK4, Homo sapiens, UniProt P11802)
CDK4: Cyclin-dependent kinase 4 (CDK4, Homo sapiens, UniProt P11802)

| target | test | conditions | endpoint | result | SMILES |
| --- | --- | --- | --- | --- | --- |
| CDK4 with cyclin D1 | binding, competition with immobilised ligand | 1 µM | remaining binding | 97% | C[C@]1(O)CCCN(c2nc(Nc3ccc(S(=O)(=O)N[C@H]4CC[C@H](CN5CCN(c6ccc(C7CCC(=O)NC7=O)cc6F)CC5)CC4)cc3F)ncc2C(F)(F)F)C1 (some centres unmarked) |
| CDK4 with cyclin D3 | binding | 0.1 µM | remaining binding | 25% | C1=C/COCc2cc(ccc2OCCN2CCCC2)Nc2nccc(n2)-c2cccc(c2)COC/1 |
| CDK4 with cyclin D1 | binding, competition with immobilised ligand | 1 µM | remaining binding | 91% | C[C@]1(O)CCCN(c2nc(Nc3ccc(S(=O)(=O)N[C@H]4CC[C@H](CN5CCN(c6ccc(C7CCC(=O)NC7=O)cc6F)CC5)CC4)cc3Cl)ncc2C(F)(F)F)C1 (some centres unmarked) |
| CDK4 with cyclin D3 | enzyme activity, inhibitor | 1 µM | inhibition | 0% | CC#CC(=O)N1CCC[C@H]1c1nc(-c2ccc(C(=O)Nc3ccccn3)cc2)c2c(N)nccn12 |
| CDK4 | binding | 1 µM | remaining binding | 83% | CN1CCN(C(=O)c2ccc(NC(=O)Nc3ccc(N(C)c4ccnc(Nc5ccc(CS(C)(=O)=O)cc5)n4)cc3)cc2)CC1 |
| CDK4 | enzyme activity, inhibitor | 0.1 µM | inhibition | 4.95% | Cc1cc(O)c(-c2ccc([C@@H](C)CN(C)C)cc2)c2c1[nH]c(=O)c1sccc12 |
| CDK4 | binding, competition with immobilised ligand | 0.5 µM | remaining binding | 100% | CCCCC(=O)Nc1ccc(-c2ccc3ncn(CCC)c(=O)c3c2)cn1 |
| CDK4 with cyclin D3 | enzyme activity, inhibitor | 1 µM | inhibition | 0% | C=CC(=O)N1CCC([C@@H]2CCNc3c(C(N)=O)c(-c4ccc(Oc5ccccc5)cc4)nn32)CC1 |
| CDK4 with cyclin D1 | binding, competition with immobilised ligand | 1 µM | remaining binding | 46% | CNS(=O)(=O)c1ccc(Nc2ncc(C(F)(F)F)c(N3CCC[C@](C)(O)C3)n2)c(C)c1 |
| CDK4 with cyclin D1 | binding | 1 µM | remaining binding | 82% | COc1ccc2[nH]c3c4[nH]c5ccc(OC)cc5c4c4c(c3c2c1)C(=O)NC4=O |
| CDK4 with cyclin D3 | enzyme activity, inhibitor | 1 µM | inhibition | 2% | CO[C@@H]1[C@H](N(C)C(=O)c2ccccc2)C[C@H]2O[C@]1(C)n1c3ccccc3c3c4c(c5c6ccccc6n2c5c31)C(=O)NC4 |
